From ChEMBL document CHEMBL3632461 (J Med Chem, 2015)

Tested on: not listed separately
Test: Elimination half life in Wistar rat at 1 mg/kg, iv and 3 or 5 mg/kg, po
Format: ADME, organism-based
Details: in vivo, read-out: beta t1/2 (converted)
Outline: (§1)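 Male CD-1 mice (25−35 g), cannulated Wistar-Han rats (250 g), beagle dogs (12 kg) and cynomolgus monkeys (7 kg), fasted overnight and fed 1.0 or 2.0 h after dosing. iv 1 mg/kg in saline or 12% sulfobutyl ether β-cyclodextrin; po 3 or 5 mg/kg in 0.5% methylcellulose. Parameters calculated from plasma concentration−time data; mean ± SD for n = 3, individual values for n = 2.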

In order of falling half-life:
1. COc1ccc(-c2cc(=O)[nH]c(=S)n2CCN)c(OC)c1  1.1 h
2. COc1ccc(OC)c(-c2cc(=O)[nH]c(=S)n2CC(N)=O)c1  0.38 h
3. COc1ccc(-c2cc(=O)[nH]c(=S)n2CCO)c(OC)c1  0.25 h

Tested on: not listed separately
Test: Apparent permeability across RRCK cells
Format: ADME, cell-based, Canis lupus familiaris, MDCKII-LE
Details: dog, MDCK
Outline: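 Passive permeability measured in Ralph−Russ canine kidney (RRCK) cells, a low-transporter line isolated from Madin−Darby canine kidney cells; reported as P_app (10⁻⁶ cm/s).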

In order of falling Papp:
1. COc1ccc(-c2cc(=O)[nH]c(=S)n2CCO)c(OC)c1  13 ×10⁻⁶ cm/s
2. COc1ccc(-c2cc(=O)[nH]c(=S)n2CCN)c(OC)c1  3.5 ×10⁻⁶ cm/s
3. COc1ccc(OC)c(-c2cc(=O)[nH]c(=S)n2CC(N)=O)c1  1.1 ×10⁻⁶ cm/s

Tested on: not listed separately
Test: Fraction unbound in human plasma by equilibrium dialysis method
Format: ADME, cell-free
Details: not given
Outline: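 Fraction unbound in human plasma measured by equilibrium dialysis; mean of three individual determinations.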

In order of rising fraction unbound:
1. COc1ccc(-c2cc(=O)[nH]c(=S)n2CCO)c(OC)c1  0.5
2. COc1ccc(OC)c(-c2cc(=O)[nH]c(=S)n2CC(N)=O)c1  0.6
3. COc1ccc(-c2cc(=O)[nH]c(=S)n2CCN)c(OC)c1  0.7

Tested on: not listed separately
Test: Tmax in Wistar rat at 3 or 5 mg/kg, po
Format: ADME, organism-based
Details: in vivo
Outline: (§2)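 Male animals (CD-1 mice 25−35 g, cannulated Wistar-Han rats 250 g, beagle dogs 12 kg, cynomolgus monkeys 7 kg), fasted overnight and fed 1.0 or 2.0 h after dosing, water ad libitum. Oral dose 3 or 5 mg/kg in 0.5% methylcellulose. Parameters calculated from plasma concentration−time data; mean ± SD for n = 3, individual values for n = 2.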

In order of falling Tmax:
1. COc1ccc(-c2cc(=O)[nH]c(=S)n2CCO)c(OC)c1  1.3 h
2. COc1ccc(OC)c(-c2cc(=O)[nH]c(=S)n2CC(N)=O)c1  0.67 h
3. COc1ccc(-c2cc(=O)[nH]c(=S)n2CCN)c(OC)c1  0.38 h

Molecular target: T1, Myeloperoxidase (Homo sapiens) (UniProt P05164)
T1 sequence (whole entry): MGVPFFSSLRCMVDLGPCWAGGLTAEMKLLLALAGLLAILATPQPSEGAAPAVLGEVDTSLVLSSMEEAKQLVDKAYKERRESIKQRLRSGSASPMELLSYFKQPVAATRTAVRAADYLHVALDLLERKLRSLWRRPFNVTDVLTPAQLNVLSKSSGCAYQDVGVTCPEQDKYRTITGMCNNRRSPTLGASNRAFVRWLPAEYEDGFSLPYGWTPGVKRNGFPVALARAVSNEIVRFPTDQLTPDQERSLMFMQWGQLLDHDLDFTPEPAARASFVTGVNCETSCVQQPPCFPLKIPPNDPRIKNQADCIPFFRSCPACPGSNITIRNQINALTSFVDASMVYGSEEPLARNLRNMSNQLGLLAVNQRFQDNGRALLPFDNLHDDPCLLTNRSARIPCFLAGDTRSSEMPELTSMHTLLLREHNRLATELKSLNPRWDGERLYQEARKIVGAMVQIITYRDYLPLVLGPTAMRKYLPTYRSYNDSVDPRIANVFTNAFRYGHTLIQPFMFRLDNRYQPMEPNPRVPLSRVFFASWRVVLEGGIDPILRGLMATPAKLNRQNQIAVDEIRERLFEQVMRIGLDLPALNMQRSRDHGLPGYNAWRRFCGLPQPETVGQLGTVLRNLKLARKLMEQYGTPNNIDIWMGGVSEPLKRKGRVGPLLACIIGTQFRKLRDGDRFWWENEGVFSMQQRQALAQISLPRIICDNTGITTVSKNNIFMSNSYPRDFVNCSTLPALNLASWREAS
Test: Inhibition of peroxidase activity of MPO isolated from human polynuclear leukocytes using Amplex Red as substrate assessed as formation of resorufin by measuring ratio of Kinact to Ki measured every 20 secs by spectrophotometric analysis
Details: not given
Outline: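 Enzyme purified from human polynuclear leukocytes. Buffer: 50 mM sodium phosphate pH 7.4, 150 mM NaCl, 1 mM DTPA, 2 μM H2O2, 30 μM Amplex Red, inhibitor or DMSO. Resorufin fluorescence (ex 530/em 580) read every 20 s at room temperature. Progress curves fitted for kobs at each concentration. kinact/KI derived from the kobs versus [I] fit or slope. Geometric mean of at least two experiments.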

In order of rising log(ratio):
1. COc1ccc(OC)c(-c2cc(=O)[nH]c(=S)n2CC(N)=O)c1  4.09
2. COc1ccc(-c2cc(=O)[nH]c(=S)n2CCN)c(OC)c1  4.13
3. COc1ccc(-c2cc(=O)[nH]c(=S)n2CCO)c(OC)c1  4.47

Tested on: not listed separately
Test: Plasma clearance in Beagle dog at 1 mg/kg, iv and 3 or 5 mg/kg, po
Format: ADME, organism-based, Canis lupus familiaris
Details: not given
Outline: as §1

In order of rising clearance:
1. COc1ccc(OC)c(-c2cc(=O)[nH]c(=S)n2CC(N)=O)c1  7.07 mL/min/kg
2. COc1ccc(-c2cc(=O)[nH]c(=S)n2CCO)c(OC)c1  11.9 mL/min/kg
3. COc1ccc(-c2cc(=O)[nH]c(=S)n2CCN)c(OC)c1  13.4 mL/min/kg

Tested on: Hepatocyte
Test: Intrinsic apparent clearance in human hepatocytes assessed per 10^6 cells
Format: ADME, cell-based
Details: not given
Outline: (§3)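 Stability incubations in NADPH-supplemented human liver microsomes or cryopreserved human hepatocytes. Total apparent intrinsic clearance scaled from the in vitro half-life; microsomes reported per mg protein, hepatocytes per 10⁶ cells.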

In the case of `COc1ccc(OC)c(-c2cc(=O)[nH]c(=S)n2CC(N)=O)c1`, the “CLH(app)” value is reported as less than 6 µL/min.
For `COc1ccc(-c2cc(=O)[nH]c(=S)n2CCO)c(OC)c1`, the “CLH(app)” value was less than 6 µL/min.

With `COc1ccc(-c2cc(=O)[nH]c(=S)n2CCN)c(OC)c1` the “CLH(app)” value was 2.9 µL/min.

Tested on: not listed separately
Test: Volume of distribution at steady state in Wistar rat at 1 mg/kg, iv and 3 or 5 mg/kg, po
Format: ADME, organism-based
Details: in vivo, read-out: Vdss
Outline: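 Male mice, rats, dogs and cynomolgus monkeys, fasted overnight, fed after dosing. Intravenous dose 1 mg/kg in saline or 12% sulfobutyl ether β-cyclodextrin; oral arm 3 or 5 mg/kg in 0.5% methylcellulose. Steady-state volume derived from plasma concentration−time data; mean ± SD for n = 3, individual values for n = 2.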

In order of rising Vd:
1. COc1ccc(-c2cc(=O)[nH]c(=S)n2CCO)c(OC)c1  0.82 L/kg
2. COc1ccc(OC)c(-c2cc(=O)[nH]c(=S)n2CC(N)=O)c1  0.83 L/kg
3. COc1ccc(-c2cc(=O)[nH]c(=S)n2CCN)c(OC)c1  3.71 L/kg

Tested on: not listed separately
Test: Oral bioavailability in Beagle dog at 3 or 5 mg/kg
Format: ADME, organism-based, Canis lupus familiaris
Details: in vivo
Outline: (§4)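 Male CD-1 mice, Wistar-Han rats, beagle dogs and cynomolgus monkeys, fasted overnight and fed after dosing. Given po at 3 or 5 mg/kg in 0.5% methylcellulose, with an iv reference dose of 1 mg/kg. Bioavailability derived from plasma concentration−time data; mean ± SD (n = 3) or individual values (n = 2).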

In order of rising bioavailability:
1. COc1ccc(-c2cc(=O)[nH]c(=S)n2CCO)c(OC)c1  16%
2. COc1ccc(-c2cc(=O)[nH]c(=S)n2CCN)c(OC)c1  84%
3. COc1ccc(OC)c(-c2cc(=O)[nH]c(=S)n2CC(N)=O)c1  100%

Tested on: not listed separately
Test: Plasma clearance in Wistar rat at 1 mg/kg, iv and 3 or 5 mg/kg, po
Format: ADME, organism-based
Details: not given
Outline: as §1

In order of rising clearance:
1. COc1ccc(OC)c(-c2cc(=O)[nH]c(=S)n2CC(N)=O)c1  37.6 mL/min/kg
2. COc1ccc(-c2cc(=O)[nH]c(=S)n2CCO)c(OC)c1  59.3 mL/min/kg
3. COc1ccc(-c2cc(=O)[nH]c(=S)n2CCN)c(OC)c1  70.3 mL/min/kg

Molecular target: T2, Myeloperoxidase (Homo sapiens, UniProt P05164)
T2 sequence (P05164 whole entry): T1 sequence (whole entry)
Test: Irreversible inhibition of MPO in LPS-stimulated human whole blood after 4 hrs by Amplex Red/H2O2-based fluorescence plate reader analysis
Details: not given
Outline: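 Heparinized whole blood from healthy human volunteers, stimulated with bacterial LPS and incubated with compound for 4 h. MPO captured on anti-MPO antibody plates and washed; residual activity measured with Amplex Red and H₂O₂. IC₅₀ reported as geometric mean [90% CI].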

In order of falling IC50:
1. COc1ccc(-c2cc(=O)[nH]c(=S)n2CCO)c(OC)c1  2 µM
2. COc1ccc(OC)c(-c2cc(=O)[nH]c(=S)n2CC(N)=O)c1  1.5 µM
3. COc1ccc(-c2cc(=O)[nH]c(=S)n2CCN)c(OC)c1  0.5 µM

Tested on: Liver microsome
Test: Intrinsic apparent clearance in human liver microsomes
Format: ADME
Details: not given
Outline: as §3

Going from `COc1ccc(OC)c(-c2cc(=O)[nH]c(=S)n2CC(N)=O)c1` to `COc1ccc(-c2cc(=O)[nH]c(=S)n2CCN)c(OC)c1`, the CLH(app) rises from less than 8 µL/min/mg to 8.8 µL/min/mg.

`COc1ccc(-c2cc(=O)[nH]c(=S)n2CCO)c(OC)c1` gave a CLH(app) of less than 8 µL/min/mg.

Tested on: not listed separately
Test: Lipophilicity, log D of the compound at pH 7.4 by shake-flask method
Format: physicochemical
Details: buffer

In order of rising logD:
1. COc1ccc(-c2cc(=O)[nH]c(=S)n2CCN)c(OC)c1  -0.17
2. COc1ccc(OC)c(-c2cc(=O)[nH]c(=S)n2CC(N)=O)c1  0.34
3. COc1ccc(-c2cc(=O)[nH]c(=S)n2CCO)c(OC)c1  1.1

Tested on: not listed separately
Test: Tmax in Beagle dog at 3 or 5 mg/kg, po
Format: ADME, organism-based, Canis lupus familiaris
Details: in vivo
Outline: as §2

In order of rising Tmax:
1. COc1ccc(OC)c(-c2cc(=O)[nH]c(=S)n2CC(N)=O)c1  0.63 h
2. COc1ccc(-c2cc(=O)[nH]c(=S)n2CCO)c(OC)c1  1.17 h
3. COc1ccc(-c2cc(=O)[nH]c(=S)n2CCN)c(OC)c1  1.3 h

Tested on: not listed separately
Test: Elimination half life in Beagle dog at 1 mg/kg, iv and 3 or 5 mg/kg, po
Format: ADME, organism-based, Canis lupus familiaris
Details: in vivo, read-out: beta t1/2 (converted)
Outline: as §1

In order of falling half-life:
1. COc1ccc(-c2cc(=O)[nH]c(=S)n2CCN)c(OC)c1  5.7 h
2. COc1ccc(-c2cc(=O)[nH]c(=S)n2CCO)c(OC)c1  5.3 h
3. COc1ccc(OC)c(-c2cc(=O)[nH]c(=S)n2CC(N)=O)c1  2.8 h

Tested on: not listed separately
Test: Oral bioavailability in Wistar rat at 3 or 5 mg/kg
Format: ADME, organism-based
Details: in vivo
Outline: as §4

In order of falling bioavailability:
1. COc1ccc(-c2cc(=O)[nH]c(=S)n2CCN)c(OC)c1  91%
2. COc1ccc(OC)c(-c2cc(=O)[nH]c(=S)n2CC(N)=O)c1  61%
3. COc1ccc(-c2cc(=O)[nH]c(=S)n2CCO)c(OC)c1  8%
